In ChEMBL document CHEMBL3098083, “Curcumin glucuronides: assessing the proliferative activity against human cell lines” (Bioorg Med Chem, 2014):

How the values were obtained:
[1] = tested on: KBM5; assay: Inhibition of TNF-induced NF-kappaB activation in human KBM5 cells at 50 uM preincubated for 4 hrs followed by TNF addition measured after 30 mins by EMSA relative to control; type: cell-based
Procedure, shortened: (§1)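 KBM-5 cells (IMDM, 15% FBS) were pretreated 4 h, then stimulated with bacteria-derived human recombinant TNF at 0.1 nM for 30 min. Nuclear extracts (15 μg protein) were incubated with 16 fmol 32P-labelled 45-mer HIV-LTR NF-κB oligonucleotide for 30 min at 37 °C. Complexes were resolved on 6.6% native polyacrylamide gels, and bands were quantified by phosphorimaging.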

[2] = tested on: KBM5; assay: Inhibition of TNF-induced NF-kappaB activation in human KBM5 cells at 10 uM preincubated for 4 hrs followed by TNF addition measured after 30 mins by EMSA relative to control; type: cell-based; procedure, shortened: as §1
[3] = Antiproliferative activity against human U266 cells after 72 hrs by MTT assay; type: functional, cell-based; conditions: U-266, 72 h
Procedure, shortened: (§2)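 Cells seeded at 5 × 10^3 per well in triplicate and exposed to 1, 5, 10, 25, 50, 100 or 200 μM for 72 h at 37 °C. MTT was added for 2 h, then SDS/DMF extraction buffer overnight, and A570 was read. Results are % viability, mean ± SD. Media: KBM-5 in IMDM/15% FBS; Jurkat and U266 in RPMI 1640; A549 in DMEM/10% FBS; all with penicillin/streptomycin.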

[4] = tested on: A549; assay: Antiproliferative activity against human A549 cells after 72 hrs by MTT assay; type: functional, cell-based; conditions: A549, 72 h; procedure, shortened: as §2
[5] = tested on: Jurkat; assay: Antiproliferative activity against human Jurkat cells after 72 hrs by MTT assay; type: functional, cell-based; procedure, shortened: as §2
[6] = Antiproliferative activity against human KBM5 cells after 72 hrs by MTT assay; type: functional, cell-based; conditions: KBM5, 72 h; procedure, shortened: as §2
[7] = tested on: KBM5; assay: Inhibition of TNF-induced NF-kappaB activation in human KBM5 cells at 25 uM preincubated for 4 hrs followed by TNF addition measured after 30 mins by EMSA relative to control; type: cell-based; procedure, shortened: as §1

## COc1cc(/C=C/C(=O)/C=C(O)/C=C/c2ccc(O[C@@H]3O[C@H](C(=O)O)[C@@H](O)[C@H](O)[C@H]3O)c(OC)c2)ccc1O[C@@H]1O[C@H](C(=O)O)[C@@H](O)[C@H](O)[C@H]1O
[1]
  fold change (FC): 5.5
[2]
  fold change (FC): 5.6
[3]
  IC50: > 200 µM
[4]
  IC50: > 200 µM
[5]
  IC50: > 200 µM
[6]
  IC50: > 200 µM
[7]
  fold change (FC): 5.6

## COc1cc(/C=C/C(O)=C/C(=O)/C=C/c2ccc(O[C@@H]3O[C@H](C(=O)O)[C@@H](O)[C@H](O)[C@H]3O)c(OC)c2)ccc1O
[1]
  fold change (FC): 5.1
[2]
  fold change (FC): 5.3
[3]
  IC50: > 200 µM
[4]
  IC50: > 200 µM
[5]
  IC50: > 200 µM
[6]
  IC50: > 200 µM
[7]
  fold change (FC): 5.3

## COc1cc(/C=C/C(=O)CC(=O)/C=C/c2ccc(O)c(OC)c2)ccc1O [CURCUMIN]
[1]
  fold change (FC): 0.8
[2]
  fold change (FC): 3
[3]
  IC50: 7.57 µM
[4]
  IC50: 17.3 µM
[5]
  IC50: 4.29 µM
[6]
  IC50: 3.84 µM
[7]
  fold change (FC): 1
